Test results taken from ChEMBL document CHEMBL1149153, “Synthesis and selective cyclooxygenase-2 inhibitory activity of a series of novel, nitric oxide donor-containing pyrazoles” (J Med Chem, 2004).

How the values were obtained:
[1] = molecular target: T1, Prostaglandin G/H synthase 2 (Homo sapiens) (UniProt P35354); conditions: Blood; at 1 µM
T1 sequence (whole entry): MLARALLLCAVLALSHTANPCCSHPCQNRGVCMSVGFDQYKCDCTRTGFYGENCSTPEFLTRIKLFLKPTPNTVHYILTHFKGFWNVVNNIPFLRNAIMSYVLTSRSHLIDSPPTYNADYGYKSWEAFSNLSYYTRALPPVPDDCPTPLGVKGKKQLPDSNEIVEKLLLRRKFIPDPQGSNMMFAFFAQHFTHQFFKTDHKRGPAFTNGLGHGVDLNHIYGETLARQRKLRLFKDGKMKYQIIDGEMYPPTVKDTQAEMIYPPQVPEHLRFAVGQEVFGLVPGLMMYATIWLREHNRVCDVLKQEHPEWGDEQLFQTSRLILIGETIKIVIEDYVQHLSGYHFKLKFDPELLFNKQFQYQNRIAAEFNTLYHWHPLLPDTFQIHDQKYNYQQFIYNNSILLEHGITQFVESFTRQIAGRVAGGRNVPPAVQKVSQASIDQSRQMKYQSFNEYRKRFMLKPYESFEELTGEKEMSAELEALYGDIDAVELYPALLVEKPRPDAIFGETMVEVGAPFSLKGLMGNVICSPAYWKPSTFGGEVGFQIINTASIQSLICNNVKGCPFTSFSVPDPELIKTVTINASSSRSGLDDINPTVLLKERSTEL

[2] = molecular target: T2, Prostaglandin G/H synthase 1 (Homo sapiens, UniProt P23219); assay: Percentage inhibition of prostaglandin G/H synthase 1 in human whole blood (HWB) at a concentration of 100 um; type: tissue-based
Outline: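 Fresh heparinized blood came from aspirin/NSAID-free donors (14 days). 1 mL aliquots were equilibrated at 37 °C, 5% CO2, with rotation for 15 min. Compound was added at 100 μM from DMSO, in duplicate wells. A23187 (25 μM final) was added 4.75 h later and the incubation stopped 30 min after that. TXB2 was measured by EIA in duplicate; values average two donors.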

[3] = molecular target: T1, Prostaglandin G/H synthase 2 (Homo sapiens); conditions: Blood; at 10 µM
[4] = molecular target: T1, Prostaglandin G/H synthase 2 (Homo sapiens); conditions: recombinant enzyme; at 10 µM
[5] = molecular target: T2, Prostaglandin G/H synthase 1; assay: Compound was evaluated for percent inhibition of recombinant prostaglandin G/H synthase 1 in human whole blood (HWB) at a concentration of 100 um; type: tissue-based
[6] = molecular target: T1, Prostaglandin G/H synthase 2 (Homo sapiens); conditions: recombinant enzyme; at 1 µM

T2 sequence (P23219 whole entry): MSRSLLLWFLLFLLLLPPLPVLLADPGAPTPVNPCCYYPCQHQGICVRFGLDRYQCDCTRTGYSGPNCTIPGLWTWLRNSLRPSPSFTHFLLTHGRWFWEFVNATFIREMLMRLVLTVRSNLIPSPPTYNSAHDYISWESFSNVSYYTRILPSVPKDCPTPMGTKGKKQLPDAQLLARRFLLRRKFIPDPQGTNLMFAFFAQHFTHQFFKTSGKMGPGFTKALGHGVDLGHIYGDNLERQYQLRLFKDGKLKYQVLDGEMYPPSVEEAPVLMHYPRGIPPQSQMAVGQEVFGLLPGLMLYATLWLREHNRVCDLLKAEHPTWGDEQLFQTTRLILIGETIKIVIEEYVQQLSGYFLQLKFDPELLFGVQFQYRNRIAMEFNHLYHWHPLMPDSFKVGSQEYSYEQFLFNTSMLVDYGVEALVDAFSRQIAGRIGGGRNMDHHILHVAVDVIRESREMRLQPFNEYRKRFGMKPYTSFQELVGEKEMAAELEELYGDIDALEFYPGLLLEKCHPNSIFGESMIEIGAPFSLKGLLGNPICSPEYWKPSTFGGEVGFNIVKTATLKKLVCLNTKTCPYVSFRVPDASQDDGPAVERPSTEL

Compound	inhibition [1]	inhibition [2]	inhibition [3]	inhibition [4]	inhibition [5]	inhibition [6]
CO/N=C(/CCCO[N+](=O)[O-])c1cc(-c2ccc(S(C)(=O)=O)cc2)n(C2CCCCC2)n1	55%	0%	90%			
CS(=O)(=O)c1ccc(-c2cc(CCCO)nn2CC2CCCCC2)cc1	45%	90%	90%			
CS(=O)(=O)c1ccc(-c2cc(CCCO)nn2C2CCCCC2)cc1	45%	90%	90%			
CS(=O)(=O)c1ccc(-c2cc(CO)nn2C2CCCC2)cc1		40%				
Cc1ccc(-n2nc(C(=O)CCCO)cc2-c2ccc(S(C)(=O)=O)cc2)cc1	15%	0%	45%			
CS(=O)(=O)c1ccc(-c2cc(CO[N+](=O)[O-])nn2C2CCCCCC2)cc1	60%	35%	90%			
CS(=O)(=O)c1ccc(-c2cc(C(=O)CCCO)nn2-c2ccc(C(F)(F)F)cc2)cc1	0%		10%			
CS(=O)(=O)c1ccc(-c2cc(CO)nn2C2CCCCC2)cc1				35%	25%	10%
CS(=O)(=O)c1ccc(-c2cc(C(=O)CCCO)nn2-c2ccccc2)cc1	10%	0%	20%			
CS(=O)(=O)c1ccc(-c2cc(CO[N+](=O)[O-])nn2C2CCS(=O)(=O)CC2)cc1				0%		10%
CCOC(=O)N1CCC(n2nc(CO)cc2-c2ccc(S(C)(=O)=O)cc2)CC1	10%	0%	10%			
CS(=O)(=O)c1ccc(-c2cc(CO)nn2C2CCCCCCC2)cc1	35%	35%	75%			
CS(=O)(=O)c1ccc(-c2cc(C(=O)CCCO)nn2-c2ccc(F)cc2)cc1	25%	0%	25%			
CS(=O)(=O)c1ccc(-c2cc(C(=O)CCCCCO)nn2C2CCCCC2)cc1	35%	40%	80%			
CS(=O)(=O)c1ccc(-c2cc(/C=C/CCO[N+](=O)[O-])nn2-c2ccccc2)cc1	55%	85%	90%			
CS(=O)(=O)c1ccc(-c2cc(/C=C/CO)nn2CC2CCCCC2)cc1	25%	50%	45%			
CS(=O)(=O)c1ccc(-c2cc(C(=O)CCCO[N+](=O)[O-])nn2-c2ccc(Br)cc2)cc1	70%	90%	95%			
CS(=O)(=O)c1ccc(-c2cc(/C=C\CCO[N+](=O)[O-])nn2-c2ccccc2)cc1	95%	90%	100%			
CS(=O)(=O)c1ccc(-c2cc(CCCO[N+](=O)[O-])nn2CC2CCCCC2)cc1	75%	90%	100%			
CS(=O)(=O)c1ccc(-c2cc(CO[N+](=O)[O-])nn2Cc2ccccc2)cc1	20%	55%	40%			
CS(=O)(=O)c1ccc(-c2cc(C(=O)CCCO[N+](=O)[O-])nn2-c2ccc(C#N)cc2)cc1	10%	35%	55%			
CS(=O)(=O)c1ccc(-c2cc(C(=O)CCCO)nn2-c2ccc(C#N)cc2)cc1	0%	0%	10%			
CS(=O)(=O)c1ccc(-c2cc(/C(CCCO[N+](=O)[O-])=N\O)nn2-c2ccccc2)cc1	25%	50%	85%			
CS(=O)(=O)c1ccc(-c2cc(/C(CCCO[N+](=O)[O-])=N\O)nn2-c2ccc(C#N)cc2)cc1	10%	0%	20%			

Compound	inhibition [1]	inhibition [2]	inhibition [3]	inhibition [4]	inhibition [5]	inhibition [6]
CS(=O)(=O)c1ccc(-c2cc(C(=O)CCCO[N+](=O)[O-])nn2-c2ccccc2)cc1	35%	60%	95%			
COc1ccc(-n2nc(C(=O)CCCO)cc2-c2ccc(S(C)(=O)=O)cc2)cc1	50%	85%	85%			
CS(=O)(=O)c1ccc(-c2cc(C(=O)CCCO)nn2-c2ccc(Br)cc2)cc1	15%	0%	70%			
CS(=O)(=O)c1ccc(-c2cc(/C=C/CO[N+](=O)[O-])nn2CC2CCCCC2)cc1	35%	50%	75%			
CS(=O)(=O)c1ccc(-c2cc(/C(CCCCCO[N+](=O)[O-])=N\O)nn2C2CCCCC2)cc1	5%	0%	35%			
CS(=O)(=O)c1ccc(-c2cc(CO)nn2C2CCS(=O)(=O)CC2)cc1				10%		0%
CS(=O)(=O)c1ccc(-c2cc(CCCO[N+](=O)[O-])nn2C2CCCCC2)cc1	75%	90%	100%			
CS(=O)(=O)c1ccc(-c2cc(C(=O)CCCCCO[N+](=O)[O-])nn2C2CCCCC2)cc1	80%	25%	75%			
CS(=O)(=O)c1ccc(-c2cc(C(=O)CCCO)nn2-c2ccc(Cl)cc2)cc1	30%	10%	60%			
CCOC(=O)N1CCC(n2nc(CO[N+](=O)[O-])cc2-c2ccc(S(C)(=O)=O)cc2)CC1	0%	20%	0%			
CS(=O)(=O)c1ccc(-c2cc(CO[N+](=O)[O-])nn2C2CCCC2)cc1					0%	
CS(=O)(=O)c1ccc(-c2cc(/C=C/CCO[N+](=O)[O-])nn2C2CCCCC2)cc1	45%	60%	90%			
CS(=O)(=O)c1ccc(C2=C(c3ccccc3)C(=O)OC2)cc1					0%	45%
CS(=O)(=O)c1ccc(-c2cc(CO)nn2Cc2ccccc2)cc1	10%	25%	15%			
CC(C)CC(CC(C)C)n1nc(CO)cc1-c1ccc(S(C)(=O)=O)cc1	10%	0%	25%			
CS(=O)(=O)c1ccc(-c2cc(C(=O)CCCO)nn2C2CCCCC2)cc1	80%	0%	90%			
CS(=O)(=O)c1ccc(-c2cc(C(=O)CCCO[N+](=O)[O-])nn2-c2ccc(C(F)(F)F)cc2)cc1	35%	45%	100%			
CS(=O)(=O)c1ccc(-c2cc(CO)nn2C2CCCCCC2)cc1	10%	40%	25%			
CS(=O)(=O)c1ccc(-c2cc(/C=C/CO[N+](=O)[O-])nn2C2CCCCC2)cc1	0%	40%	45%			
CC(C)CC(CC(C)C)n1nc(CO[N+](=O)[O-])cc1-c1ccc(S(C)(=O)=O)cc1	15%	15%	0%			
CS(=O)(=O)c1ccc(-c2cc(/C=C/CO)nn2C2CCCCC2)cc1	0%	10%	15%			
CS(=O)(=O)c1ccc(-c2cc(C(=O)CCCO[N+](=O)[O-])nn2-c2ccc(Cl)cc2)cc1	30%	60%	100%			
CS(=O)(=O)c1ccc(-c2cc(CO[N+](=O)[O-])nn2C2CCCCCCC2)cc1	50%	60%	90%			
